# The list is not random: actives were taken first. Their share in the collection is about 4.3%.
# FLuc inh counter: counter-screen for luciferase assay inhibitors: firefly luciferase inhibition. P08659. ATPLite firefly luciferase biochemical luminescence, 10 min. inhibition, % at 10 µM. 200,000 compounds, 1.5% hits;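 active = inhibition above about 50% when tested at 10 µM, limit read from the data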
# Target sequence (P08659 whole entry, looked up): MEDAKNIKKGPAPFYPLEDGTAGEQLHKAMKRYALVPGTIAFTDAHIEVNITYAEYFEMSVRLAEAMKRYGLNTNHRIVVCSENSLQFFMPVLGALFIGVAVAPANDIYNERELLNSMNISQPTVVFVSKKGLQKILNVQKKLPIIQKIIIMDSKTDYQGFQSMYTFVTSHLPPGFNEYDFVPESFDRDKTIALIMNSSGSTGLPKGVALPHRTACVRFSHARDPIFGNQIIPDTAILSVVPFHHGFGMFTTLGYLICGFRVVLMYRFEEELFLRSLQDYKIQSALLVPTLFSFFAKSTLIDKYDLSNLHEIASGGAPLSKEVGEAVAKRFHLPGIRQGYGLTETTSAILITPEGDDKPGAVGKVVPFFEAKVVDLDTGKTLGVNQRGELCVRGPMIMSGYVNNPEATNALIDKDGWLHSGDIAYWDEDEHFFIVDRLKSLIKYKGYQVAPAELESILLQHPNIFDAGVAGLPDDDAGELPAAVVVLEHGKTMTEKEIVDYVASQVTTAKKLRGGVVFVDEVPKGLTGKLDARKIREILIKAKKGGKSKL
# APP 5'UTR act: APP 5'UTR luciferase reporter activation. AID 1276. SH-SY5Y APP 5'UTR luciferase reporter, luminescence; zero percent = DMSO vehicle wells. activation, % at 2 µM. 190,000 compounds, 1% hits;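 active = activation above a set limit, based on mean plus 3 SD of controls, cut at about 140% in these data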
# STAT1 activator: STAT1 signaling activation. NIH 3T3 STAT1-luciferase reporter, IFN-gamma, luminescence; 100% = IFN-gamma alone, no compound. activation (% of control), % at 5.5 µM. 200,000 compounds, 2.6% hits;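 active = activation above the screen-wide mean activation plus 3 SD, cut at about 130% in these data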;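 also: raw ratio to IFN-gamma control signal so 100% means no change and 0% no light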
# FLuc stim CS: affects firefly luciferase, flagging false hits in luciferase stimulation screens. ATPlite luciferase biochemical, luminescence, 10 min; 0 = ATP-free wells, 1 = DMSO control. P08659. activation factor at 10 µM. 200,000 tested, under 10 active;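 active = luciferase activation factor, scaled between plate controls, of at least 2 with compound at 10 µM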
#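 Material: luciferase plus luciferin reagent, cell-free. Medium: PBS buffer for ATP. Also added: ATP substrate, dispensed from a 10.24 µM working solution in PBS. Doses: test compounds dosed from 2 mM stocks in 100% DMSO. Incubation: 10 min post-reagent at room temperature. Technique: light output (luminescence). Read-out basis: luminescence gain marking luciferase activators.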
# NF-kB neuron act: NF-kB expression increase, human neuronal cells; NF-kB reporter expression; active compounds read high; 190,000 compounds, 1.6% hits; fold change at 12.5 µM; AID 1239; in the data active = fold change above about 3.3
# The depositor's hits bear a star; . = no result shown.
SMILES,FLuc inh counter,APP 5'UTR act,STAT1 activator,FLuc stim CS,NF-kB neuron act
N#C/C(=N\Nc1ccc(Br)cc1)C(=N)N1CCOCC1,11,80,146*,0.9,3.1
CCOC(=O)c1c(-c2ccc(C)cc2)csc1NC1=NS(=O)(=O)c2ccccc21,-1,8,102,1,1
C/C(=N\NC(=O)c1cc(C)oc1C)c1ccc2c(c1)OCO2,20,22,112,0.8,1.8
CCc1ccc(C(=O)COC(=O)c2cccs2)cc1,87*,156*,115,0.1,1.8
Cc1cc(N2CCC(C)CC2)n2ncc(-c3ccccc3)c2n1,39,194*,132*,0.6,0.8
Cc1nonc1OCCCNc1ccc([N+](=O)[O-])cc1Cl,-6,-3,125,1.1,1.7
O=C(CCCN1C(=O)/C(=C/c2cccc(Br)c2)SC1=S)Nc1cccnc1,-9,-3,92,1.1,3.4*
COc1ccc(NC(=O)Nc2ncccc2C)cc1,28,13,139*,0.7,1.9
CCC(=O)Nc1c(C(=O)Nc2ccc3c(c2)OCCO3)oc2ccccc12,-5,123,144*,1,1.9
CSc1ccc(Cl)c(C(=O)NC2CCCC2)c1,-3,6,102,1,1.1
CC(=O)NCCNC(=O)c1ccc(CSc2ccc(Cl)cc2)cc1,-1,147*,142*,1,1.2
COc1cc(CNC(=O)c2cccc(COc3ccc(Cl)cc3)c2)cc(OC)c1,-2,139*,107,1,1.9
N#C/C(=N\Nc1ccccc1)C(=N)N1CCCCC1,61*,112,129*,0.4,4.5*
CC(C)c1ccc(CNc2ccc([N+](=O)[O-])cn2)cc1,38,74,138*,0.6,2.3
O=c1c2ccccc2c(/C=N/c2nnc(Cc3ccccc3)s2)c(O)n1-c1ccc(Cl)cn1,50*,4,94,0.5,1.4
COc1cccc(C(C(=O)NC2CCCC2)N(CC2CCCO2)C(=O)Cc2cccs2)c1 (stereo unspecified),-8,20,96,1.1,0.99
COCCN(C(=S)Nc1ccc(OC)cc1)C1CCN(C(C)=O)CC1,-8,-5,103,1.1,1.1
COCCn1c(C)cc(C2=NNC(=Nc3ccccc3F)SC2)c1C,82*,-52,32,0.2,0.27
C=CCc1ccc(OCCn2cccc2C=O)c(OC)c1,-1,40,147*,1,1.7
CCOC(=O)CN1C(=O)S/C(=C/c2cc(C)n(-c3ccccn3)c2C)C1=O,27,52,126,0.7,2.2
c1ccc(-c2csc(N3CCCCCC3)n2)cc1,9,7,112,0.9,1.7
Cc1ccc(COn2c(-c3ccc(Cl)cc3)nc3ccc([N+](=O)[O-])cc32)cc1,16,.,135*,0.8,5.3*
COc1cccc(-c2cc(C(=O)NN3CCOCC3)c3ccccc3n2)c1,-1,-10,93,1,1
CCOC(=O)C(C)On1c(-c2ccc(Cl)cc2)nc2ccc([N+](=O)[O-])cc21 (stereo unspecified),1,68,133*,1,5.8*
CCn1c(SCC(=O)Nc2ccc3c(c2)oc2ccccc23)nnc1-c1ccc(N)cc1,12,5,97,0.9,1.3
SMILES,FLuc inh counter,APP 5'UTR act,STAT1 activator,FLuc stim CS,NF-kB neuron act
COc1ccc(-n2nc([N+](=O)[O-])c(=NCc3ccco3)n2O)cc1,2,73,143*,1,2.2
O/N=C/c1ccn(-c2ccc(Br)cc2)c1,20,57,131*,0.8,2
Clc1cccc(Nc2nc(-c3cccnc3)cs2)c1,3,76,139*,1,2.6
COc1ccc(-c2ocnc2C(=O)N2CCN(C(c3ccccc3)c3ccccc3)CC2)cc1,-2,6,94,1,1.1
COc1ccc(/C=C/C(=O)Nc2cc(C)nn2-c2nc3ccccc3[nH]2)cc1,67*,72,105,0.3,1.1
Nn1c(-c2ccccn2)nnc1-c1ccccn1,5,20,125,0.9,1.4
CN(C)c1ccc(/C=N/OC(=O)Nc2ccccc2Cl)cc1,16,5,104,0.8,1.6
C=CCNC(=O)c1c(Cl)cnn1-c1ccc(C)cc1,19,104,139*,0.8,3.2
C=CCNC(=O)COc1c(C)ccc(C)c1C,-6,-6,104,1.1,.
COc1ccc(/C=N/NC(=O)c2ccc(Br)cc2)c(OC)c1,3,-6,113,1,1.1
Cc1ccc(-n2nnc(-c3nccs3)n2)cc1,96*,118,24,0,2.5
CC(=O)c1cccc(NC(=O)c2ccco2)c1,-1,6,103,1,1.4
CC(=O)c1c(C(C)=O)c(C)n(C(c2ccccc2)c2ccccc2)c1C,-3,26,99,1,1.1
COc1ccc(OCC(=O)Nc2nccs2)cc1,75*,104,69,0.2,3.9*
CCC(=O)Nc1cnc(NC(=O)c2cccc(F)c2)cc1C,16,81,142*,0.8,2.8
CCOC(=O)c1cnc(SCC(=O)c2ccccc2)nc1N,16,112,144*,0.8,3.7*
N#CCc1nc(CSc2nc3ccccc3o2)cs1,-1,20,128,1,2.2
COc1ccc2c(C)cc(Sc3nnnn3-c3ccccc3)nc2c1,-8,-1,99,1.1,3.4*
Cc1oc(-c2ccccc2)nc1C(=O)N1CCN(c2ccc(F)cc2)CC1,-3,4,103,1,1.1
O=C(O)c1ccc(COc2ccccc2/C=C2\NC(=O)N(Cc3ccccc3)C2=O)cc1,-5,12,103,1,1.1
Cc1cccc(OCCn2c(=O)n(C)c3ccccc32)c1,14,85,143*,0.9,3.6*
S=C(NCCCN1CCOCC1)Nc1cccc(-c2nnc3n2CCCCC3)c1,-8,-5,106,1.1,0.91
Clc1ccc(-c2cn3cccnc3n2)cc1,36,16,133*,0.6,2.3
COc1cccc(CNC(=O)CCC2CCCN(C(=O)c3csc(C(C)C)n3)C2)c1 (stereo unspecified),-8,-6,94,1.1,1.2
CC(C)n1cnc2cc(NCc3nc4ccccc4n3C)ccc21,54*,186*,150*,0.5,1.2
SMILES,FLuc inh counter,APP 5'UTR act,STAT1 activator,FLuc stim CS,NF-kB neuron act
CC(=O)c1cnc(Nc2ccc(C)cc2)s1,1,41,137*,1,1.7
CCN1CCN(c2ccc(NC(=O)c3ccc(F)cc3)cc2Cl)CC1,2,27,113,1,1.6
O=C(NC1=NCCS1)C1COc2ccccc2O1 (stereo unspecified),76*,-2,29,0.2,0.33
c1ccc(-c2ccc(-c3nc(-c4ccccn4)no3)cc2)cc1,94*,-46,18,0.1,0.3
COc1c(OC(C)=O)ccc(/C=C/c2ccc3ccccc3n2)c1[N+](=O)[O-],14,136*,99,0.9,1.1
COc1ccc2oc(=O)c(C(=O)Nc3cccc(C)c3)cc2c1,16,119,138*,0.8,2.8
C/C(=C\C(=O)c1ccc(C)cc1)Nc1cccc(O)c1,65*,157*,101,0.3,1.4
COc1cccc(Oc2nnnn2-c2ccccc2)c1,4,25,131*,1,2
Cn1cccc1-c1nc2ccc(NC(=O)c3ccco3)cc2[nH]1,10,6,113,0.9,0.77

# Assay outcomes deposited in PubChem BioAssay by several laboratories.
